# According to article PMC3747510 (Scientific Reports, 2013):
# Experiments:
# Format in all cases: biochemical
# [1] = target: T1, yeast cytosolic LeuRS (Saccharomyces cerevisiae, UniProt P26637); experiment: Aminoacylation by yeast cytosolic LeuRS; conditions: 100 μM ZCL039
# T1 sequence (P26637 1-1090): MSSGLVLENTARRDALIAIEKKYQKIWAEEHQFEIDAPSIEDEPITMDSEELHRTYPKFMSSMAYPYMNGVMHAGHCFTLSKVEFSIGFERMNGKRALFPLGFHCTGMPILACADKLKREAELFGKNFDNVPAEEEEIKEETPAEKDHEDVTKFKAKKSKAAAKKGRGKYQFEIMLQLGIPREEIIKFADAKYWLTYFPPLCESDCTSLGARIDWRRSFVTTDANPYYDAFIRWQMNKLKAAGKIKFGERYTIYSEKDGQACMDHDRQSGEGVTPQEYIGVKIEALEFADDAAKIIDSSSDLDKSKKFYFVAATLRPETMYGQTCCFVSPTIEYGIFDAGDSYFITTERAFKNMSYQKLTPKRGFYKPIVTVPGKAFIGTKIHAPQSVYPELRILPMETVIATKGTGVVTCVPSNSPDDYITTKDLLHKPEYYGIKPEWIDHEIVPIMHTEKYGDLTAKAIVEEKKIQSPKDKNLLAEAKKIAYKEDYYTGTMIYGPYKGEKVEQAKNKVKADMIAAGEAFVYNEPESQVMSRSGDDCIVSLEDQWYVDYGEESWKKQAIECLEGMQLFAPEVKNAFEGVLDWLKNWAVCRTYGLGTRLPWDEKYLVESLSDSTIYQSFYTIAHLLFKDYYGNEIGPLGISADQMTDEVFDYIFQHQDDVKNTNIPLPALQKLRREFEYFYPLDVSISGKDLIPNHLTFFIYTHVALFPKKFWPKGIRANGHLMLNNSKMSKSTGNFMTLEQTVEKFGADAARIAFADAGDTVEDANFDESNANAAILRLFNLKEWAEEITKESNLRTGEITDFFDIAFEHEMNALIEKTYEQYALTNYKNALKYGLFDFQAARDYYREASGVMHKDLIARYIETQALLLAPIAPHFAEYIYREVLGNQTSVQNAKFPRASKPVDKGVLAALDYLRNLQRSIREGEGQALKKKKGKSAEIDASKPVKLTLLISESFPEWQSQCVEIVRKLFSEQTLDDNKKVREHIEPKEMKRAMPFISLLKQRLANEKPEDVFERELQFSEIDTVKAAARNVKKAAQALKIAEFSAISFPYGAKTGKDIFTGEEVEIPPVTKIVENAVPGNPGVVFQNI
# [2] = target: T2, SpLeuRS T252R (Streptococcus pneumoniae serotype 4, UniProt Q97SS0, T252R); experiment: Aminoacylation by SpLeuRS T252R mutant; conditions: 50 μM ZCL039
# T2 sequence (Q97SS0 1-833 T252R): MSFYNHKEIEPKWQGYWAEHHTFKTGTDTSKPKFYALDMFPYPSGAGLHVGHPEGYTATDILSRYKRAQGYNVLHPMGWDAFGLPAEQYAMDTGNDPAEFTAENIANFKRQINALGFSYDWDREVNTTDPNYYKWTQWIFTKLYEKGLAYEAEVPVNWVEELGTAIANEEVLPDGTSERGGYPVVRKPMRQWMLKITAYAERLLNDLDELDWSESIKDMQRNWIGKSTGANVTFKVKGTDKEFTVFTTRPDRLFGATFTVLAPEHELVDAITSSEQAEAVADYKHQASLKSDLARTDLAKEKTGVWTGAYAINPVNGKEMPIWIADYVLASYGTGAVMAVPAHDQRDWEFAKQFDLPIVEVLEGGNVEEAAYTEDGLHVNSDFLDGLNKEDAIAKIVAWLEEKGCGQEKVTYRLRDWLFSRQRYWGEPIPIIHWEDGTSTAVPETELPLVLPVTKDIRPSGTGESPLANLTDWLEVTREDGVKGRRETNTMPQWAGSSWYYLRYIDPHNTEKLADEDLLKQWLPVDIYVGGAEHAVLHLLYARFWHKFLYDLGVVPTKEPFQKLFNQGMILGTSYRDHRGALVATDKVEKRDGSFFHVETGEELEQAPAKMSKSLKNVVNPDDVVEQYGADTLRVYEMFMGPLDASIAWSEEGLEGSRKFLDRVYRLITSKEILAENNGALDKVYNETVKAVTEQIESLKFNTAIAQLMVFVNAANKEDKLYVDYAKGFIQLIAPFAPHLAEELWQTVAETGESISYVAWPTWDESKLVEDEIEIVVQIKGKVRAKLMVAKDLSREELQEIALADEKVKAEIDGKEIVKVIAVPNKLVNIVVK
# Method in brief: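 Aminoacylation at 37°C, started with 4 mM ATP. Point mutants were made by site-directed mutagenesis. The MmLinker chimera has CP1 Lys226–Thr411 replaced by a nonapeptide. Means of three independent experiments.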
# [3] = target: E. coli LeuRS (EcLeuRS) (Escherichia coli, UniProt P07813); experiment: Aminoacylation inhibition
# Chain of E. coli LeuRS (EcLeuRS) (P07813 whole entry): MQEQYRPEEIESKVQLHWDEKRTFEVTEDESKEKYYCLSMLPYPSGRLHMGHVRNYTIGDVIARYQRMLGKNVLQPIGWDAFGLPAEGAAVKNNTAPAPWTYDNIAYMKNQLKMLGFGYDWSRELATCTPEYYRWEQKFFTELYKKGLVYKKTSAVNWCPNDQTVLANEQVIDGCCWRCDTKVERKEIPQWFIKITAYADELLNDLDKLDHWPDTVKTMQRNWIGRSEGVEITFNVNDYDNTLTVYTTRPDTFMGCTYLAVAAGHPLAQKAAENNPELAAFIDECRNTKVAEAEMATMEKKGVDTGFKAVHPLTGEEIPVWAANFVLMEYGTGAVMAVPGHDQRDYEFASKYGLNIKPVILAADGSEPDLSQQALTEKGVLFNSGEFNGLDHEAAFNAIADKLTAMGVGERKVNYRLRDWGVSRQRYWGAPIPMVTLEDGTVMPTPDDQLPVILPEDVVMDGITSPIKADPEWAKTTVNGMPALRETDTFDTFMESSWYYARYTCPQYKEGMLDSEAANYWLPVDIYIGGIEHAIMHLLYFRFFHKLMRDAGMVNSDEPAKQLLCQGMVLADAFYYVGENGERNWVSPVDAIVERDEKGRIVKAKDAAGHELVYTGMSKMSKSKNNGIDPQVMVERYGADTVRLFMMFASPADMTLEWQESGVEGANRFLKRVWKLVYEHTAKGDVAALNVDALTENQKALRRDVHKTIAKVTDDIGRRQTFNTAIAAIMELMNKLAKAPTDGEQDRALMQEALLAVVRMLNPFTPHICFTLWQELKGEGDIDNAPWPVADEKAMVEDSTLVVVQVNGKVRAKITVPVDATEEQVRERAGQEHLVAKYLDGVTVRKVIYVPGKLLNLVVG
# Method in brief: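 Aminoacylation at 37°C with [3H]leucine, started with 4 mM ATP, in Tris-HCl pH 7.5 buffer. Each LeuRS was used at equal activity, i.e. forming 10 pmol Leu-tRNALeu in 5 min. At least six test-compound concentrations were tested. IC50 was taken from a fitted dose-response curve, as the mean of at least two independent experiments.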
structure (smiles),measurement,setting,value
"OB1OCc2ccc(C(O)c3ccccc3)cc21 (stereo not shown) [ZCL039, [6-(1-phenyl-1-hydroxylmethyl)]-1,3-dihydro-1-hydroxy-2,1-benzoxaborole]",Activity against yeast cytosolic LeuRS aminoacylation,[1],little effect
same,Effect on synthetic activity of T252R mutant,[2],did not affect
same,IC50,[3],8.25 ± 1.2 µM
same,IC50 towards SpLeuRS relative to EcLeuRS,[3]; printed as higher,5 fold
